Measurements from PubChem BioAssay.
Active and inactive are the calls of the source.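 How the source made its calls, unless noted: active means fluorescence slope higher than the sample average by over 3 SD (cut at about -0.22 in these data, passing the limit was not always enough); inactive means the rest.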

Tests used:
[1] = inhibitors of TNFa-induced NFkB p65 translocation, primary screen, imaging, HUVEC, MLSMR starter and 10KST1 sets (AID 438;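 active means inhibition above 20% together with a positive visual image hit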;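 further: compound added about 3h40 before a 20 min TNFalpha stimulation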;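 on inhibition: signal is the nuclear over cytoplasmic p65 intensity ratio per well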); conditions: HUVEC TNFa-induced p65 nuclear translocation; cell count: measured here: nuclei count (cytotoxicity indicator), at 2.08 µM; inhibition: at 2 µM, stronger effect = higher value, 0% TNFa-plus-vehicle, 100% no-TNFa wells
[2] = inhibitors of mutant huntingtin aggregation, primary screen, imaging, exon1htt(103Q)mCFP cells, high-content imaging (AID 483;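 active means visual image review flags a hit and inhibition of aggregation exceeds 20%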;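 further: compound exposure lasted 3 days before fixation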;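 on nuclei count: percent of the per-plate median nuclei count of sample wells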); conditions: exon1htt(103Q)mCFP cell line, aggregate imaging, at 2 µM; inhibition of aggregation: stronger effect = higher value; nuclei count: measured here: cell count, toxicity
[3] = inhibitors of E-selectin induction by TNFa, primary screen, imaging, HUVEC, immunofluorescence, MLSMR starter and 10KST1 sets (AID 487;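 active means visually confirmed hit in the image check and inhibition above 20%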;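 on inhibition: signal is fraction of cell area covered by stained E-selectin grains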;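 on nuclei count: 100% = median nuclei count of all wells on the same plate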); conditions: HUVEC TNFalpha-induced E-selectin immunofluorescence imaging, at 2 µM; inhibition: stronger effect = higher value; nuclei count: measured here: cell number, toxicity
[4] = biological target: Voltage-gated potassium channel subunit beta-2 (Rattus norvegicus) (UniProt P62483); assay: KvBeta enzyme negative modulators, primary screen, biochemical, NADPH fluorescence (AID 622); conditions: recombinant KvBeta, 4-cyanobenzaldehyde reduction, at 10 µM, stronger effect = higher value;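 further: slope of raw intensity against log time taken from 70 to 1610 s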
[5] = biological target: Voltage-gated potassium channel subunit beta-2 (Rattus norvegicus) (UniProt P62483); assay: KvBeta positive modulators, primary screen, biochemical, NADPH fluorescence (AID 623;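 active means NADPH fluorescence slope more negative than the mean of all samples by about 3 SD, 99.7% confidence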;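 further: fluorescence intensity change per second fitted from 20 to 320 s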); conditions: Recombinant KvBeta, NADPH fluorescence decrease slope, 10 min; at 10 µM; stronger effect = lower value
[6] = biological target: Muscarinic acetylcholine receptor M4 (Homo sapiens) (UniProt P08173); assay: compounds altering M4/GIRK thallium flux, either direction, primary screen, M4 allosteric agonist project, cell-based, HEK293 M4/GIRK, BTC-AM (AID 625;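 active means fluorescence slope after compound addition differing from the mean of all tested samples at 99.7% confidence, mostly higher but some lower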;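 further: thallium influx through GIRK channels coupled to M4 in HEK293 cells with BTC-AM dye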); conditions: at 10 µM, actives lie on both sides
Outline: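 Material – HEK293 cells with M4 receptor and GIRK channels · Buffer or medium – pH 7.3 thallium assay buffer · Doses – one dose, 10 µM final · Timing – cells overnight at 37 °C, BTC-AM loading 1 h, reads 2 min total · Measured by – kinetic fluorescence with BTC-AM dye · Controls – carbachol and DMSO controls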

[7] = inhibitors of Sendai virus-induced IRF3 signaling, primary screen, TLR/RLR signaling modifier project, cell-based, Sendai virus stimulus, luciferase, 10K MLSCN set (AID 602276;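 active means inhibition at or above 50% at 10 µM; inactive means inhibition below 50%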;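 further: firefly luciferase from ISG56 promoter only with Renilla not read in this screen; 0% = Sendai virus plus DMSO and 100% = medium plus DMSO without virus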); conditions: HEK293 RL24 IRF3 luciferase reporter, at 10 µM, stronger effect = higher value
[8] = inhibitors of poly I:C-induced TLR3 signaling, primary screen, cell-based, poly I:C stimulus, luciferase, 10K MLSCN set (AID 602277;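 active means inhibition of the reporter signal at or above 50%; inactive means inhibition below 50%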); conditions: HEK293-TLR3 RL24 IRF3 luciferase reporter, at 10 µM, stronger effect = higher value

Muscarinic acetylcholine receptor M4 (Homo sapiens), sequence (P08173 whole entry, looked up): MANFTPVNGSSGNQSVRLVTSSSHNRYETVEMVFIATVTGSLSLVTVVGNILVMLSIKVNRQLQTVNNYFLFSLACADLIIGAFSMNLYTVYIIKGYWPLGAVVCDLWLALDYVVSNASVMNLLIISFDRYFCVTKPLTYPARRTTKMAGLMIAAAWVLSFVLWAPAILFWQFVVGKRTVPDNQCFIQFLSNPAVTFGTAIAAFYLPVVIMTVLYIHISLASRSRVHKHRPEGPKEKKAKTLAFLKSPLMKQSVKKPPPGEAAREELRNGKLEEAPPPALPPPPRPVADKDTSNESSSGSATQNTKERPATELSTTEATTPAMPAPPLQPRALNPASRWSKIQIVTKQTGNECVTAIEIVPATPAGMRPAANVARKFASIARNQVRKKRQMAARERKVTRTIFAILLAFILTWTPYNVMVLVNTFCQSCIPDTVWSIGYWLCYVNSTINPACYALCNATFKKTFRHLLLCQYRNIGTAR
Voltage-gated potassium channel subunit beta-2 (Rattus norvegicus), sequence (P62483 whole entry, looked up): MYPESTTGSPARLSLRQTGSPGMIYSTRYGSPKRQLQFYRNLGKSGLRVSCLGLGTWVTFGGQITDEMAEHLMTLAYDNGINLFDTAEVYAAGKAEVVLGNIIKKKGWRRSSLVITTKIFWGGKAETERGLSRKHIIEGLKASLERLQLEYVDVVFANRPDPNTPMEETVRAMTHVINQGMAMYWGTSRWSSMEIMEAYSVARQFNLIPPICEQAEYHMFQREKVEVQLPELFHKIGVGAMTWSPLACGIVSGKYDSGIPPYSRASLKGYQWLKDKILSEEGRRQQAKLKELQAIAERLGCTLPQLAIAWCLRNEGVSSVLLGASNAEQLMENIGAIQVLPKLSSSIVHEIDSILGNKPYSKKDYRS

| SMILES | cell count [1] | inhibition [1] | inhibition of aggregation [2] | nuclei count [2] [%] | inhibition [3] | nuclei count [3] [%] | fluorescence slope [4] | NADPH fluorescence slope [5] | fluorescence slope [6] | inhibition [7] | inhibition [8] |
| --- | --- | --- | --- | --- | --- | --- | --- | --- | --- | --- | --- |
| CCc1ccc(NC(=O)c2cc(-c3ccco3)on2)cc1 | 382 | -5.1% (inactive) | 7.7% (inactive) | 99.2 | 6.4% (inactive) | 93.1 | -0.44 (inactive) | -4.3e-05 (inactive) | 0.00523 (inactive) | -42.1% (inactive) | -129% (inactive) |
| Cc1cc(=O)n2[nH]c(COc3ccccc3)nc2n1 | 203 | -7.9% (inactive) | 31.3% (inactive) | 101 | -85.5% (inactive) | 91.6 | -0.531 (inactive) | -4.3e-05 (inactive) | 0.00471 (inactive) | 6.61% (inactive) | 14.8% (inactive) |
| Oc1ccc(-c2onc(C(F)(F)F)c2-c2cscn2)c(O)c1 | 363 | -0.5% (inactive) | -7% (inactive) | 92.7 | -85.6% (inactive) | 116 | -0.573 (inactive) | -5.1e-05 (inactive) | 0.00657 (inactive) | 14.9% (inactive) | -12.3% (inactive) |
| Cc1[nH]c(=O)[nH]c(=O)c1S(=O)(=O)Nc1ccc(Oc2ccccc2)cc1 | 638 | -3.2% (inactive) | -7.6% (inactive) | 117 | -25.8% (inactive) | 107 | -0.574 (inactive) | -2.9e-05 (inactive) | 0.00503 (inactive) | 19.8% (inactive) | 24.8% (inactive) |
| Cc1ccc(-c2nnn(CC(=O)N(CC(=O)NCC3CCCO3)c3ccccc3)n2)o1 (stereo not drawn) | 618 | -3.6% (inactive) | -12.2% (inactive) | 85.7 | -161% (inactive) | 106 | -0.584 (inactive) | -1.6e-05 (inactive) | 0.00876 (inactive) | 1.41% (inactive) | 5.51% (inactive) |
| CCCN(CCC)CCNC(=O)C(NS(=O)(=O)c1ccc2c(c1)CCC(=O)N2)c1ccccc1 (stereo not drawn) | 524 | 0.7% (inactive) | -8.1% (inactive) | 98.1 | -17.1% (inactive) | 112 | -0.555 (inactive) | -5e-05 (inactive) | 0.00588 (inactive) | 8.32% (inactive) | 24.9% (inactive) |
| Cc1ccc(C2C(C#N)=C(N)Oc3cc4c(cc32)OCO4)cc1 (stereo not drawn) | 373 | -5.8% (inactive) | 32.6% (inactive) | 69.9 | 22.1% (inactive) | 104 | -0.541 (inactive) | -3.6e-05 (inactive) | 0.00467 (inactive) | 24.6% (inactive) | 45.5% (inactive) |
| COc1ccccc1-c1noc(-c2ccco2)n1 | 691 | 7.2% (inactive) | 16.8% (inactive) | 82.3 | 6% (inactive) | 101 | -0.554 (inactive) | -4.8e-05 (inactive) | 0.00616 (inactive) | -44.2% (inactive) | -96.7% (inactive) |
